Measured values reported in ChEMBL document CHEMBL1138962, “Exploration of a new type of antimalarial compounds based on febrifugine” (J Med Chem, 2006).
≈ marks a conversion by molar mass, not a printed value. Blank lines part the entries; values can stand above or below the molecule they belong to.

Legend:
[1] = test system: Plasmodium falciparum; assay: Antimalarial activity against chloroquine-sensitive Plasmodium falciparum FCR3 by pLDH reporter assay; assay type: functional, organism-based
Outline: (§1)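 P. falciparum cultured in human A+ erythrocytes in RPMI-1640 (25 mM HEPES, hypoxanthine, gentamicin) with 10% human plasma, 37 °C, 93% N2/4% CO2/3% O2. Asynchronous parasites at 2.0% hematocrit, 0.5% parasitaemia. Compound added in water or 5% DMSO, 72 h at 37 °C. pLDH read-out: Malstat, then NBT/PES, formazan at 650 nm. EC50 from dose-response curve.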

[2] = test system: Plasmodium falciparum; assay: Antimalarial activity against chloroquine-resistant Plasmodium falciparum K1 by pLDH reporter assay; assay type: functional, organism-based; outline: as §1
[3] = test system: L929; assay: Cytotoxicity against mouse L929 cells by MTT assay; assay type: functional, cell-based
Outline: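 MTT assay in mouse L929 cells (1.8 × 10⁴ cells/well) in RPMI-1640 with 10% FBS. Compound added in distilled water or 10% DMSO (added solution), then 48 h at 37 °C, 5% CO₂. MTT 4 h, formazan dissolved in DMSO, absorbance read at 570 and 655 nm. EC50 from dose-response curve.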

[4] = Toxicity in po dosed ICR mouse; assay type: organism-based; conditions: in vivo
Outline: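 Acute toxicity in mice, compound given orally. LD50 determined.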

[5] = test system: Plasmodium berghei; assay: Antimalarial activity against Plasmodium berghei NK65 infected ICR mice (Mus musculus) peroral dose; assay type: functional
Outline: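 P. berghei NK65 4-day suppressive test. Male ICR mice (18-20 g) infected i.v. with 10⁶ parasitized red cells. Compounds suspended in 5% gum arabic, given orally 2 h post-infection (Day 0), then once daily Days 1-3. Day 4 tail-vein blood, parasitaemia from thin blood films; ED50 from dose-response curve.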

[6] = Therapeutic index; LD50 for ICR mice (Mus musculus)/ED50 against Plasmodium berghei NK65; conditions: read-out: Ratio LD50/ED50
Outline: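 Index is mouse LD50 (oral acute toxicity) divided by oral ED50 against P. berghei in mice. For ED50, a 4-day suppressive test was used. Male ICR mice (18-20 g) were inoculated iv with 10⁶ parasitized RBC. Compound was given po in 5% gum arabic 2 h post-infection, then once daily on days 1-3. Parasitaemia was read from tail-blood thin films on day 4.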

[7] = test system: L929; assay: Selectivity for L929 cells over Plasmodium falciparum FCR3 as EC50 ratio; assay type: functional
Outline: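 Ratio of L929 EC50 to P. falciparum FCR-3 EC50. L929 EC50 by 48 h MTT assay. FCR-3 EC50 by pLDH assay: asynchronous parasites in human erythrocytes (2.0% hematocrit, 0.5% parasitaemia), RPMI with 10% human plasma. Incubated 72 h at 37 °C under 93% N₂/4% CO₂/3% O₂. Malstat/NBT-PES read-out at 650 nm; EC50 from dose-response curves.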

Compound: O=C(C[C@H]1NCCC[C@@H]1O)Nc1nc(O)c2ccccc2n1
EC50 [1]: > 1 µg/mL
EC50 [2]: > 1 µg/mL
EC50 [3]: > 100 µg/mL

Compound: O=C(CN1CCCC(O)C1)Cn1cnc2ccccc2c1=O (stereo not drawn)
EC50 [1]: > 1 µg/mL
EC50 [2]: > 1 µg/mL
EC50 [3]: > 100 µg/mL

Compound: O=C(COC1CCCNC1)Cn1cnc2ccccc2c1=O (stereo not drawn)
EC50 [1]: > 1 µg/mL
EC50 [2]: > 1 µg/mL
EC50 [3]: > 100 µg/mL

Compound: O=c1c2ccccc2ncn1CCC[C@H]1NCCC[C@@H]1O
LD50 [4]: > 320 mg/kg
ED50 ([5]; Plasmodium berghei, NK65, po): 22.5 mg/kg
EC50 [1]: 0.0225 µg/mL (≈ 0.0783 µM)
EC50 [2]: 0.0236 µg/mL (≈ 0.0821 µM)
selectivity ratio [6]: > 14
Ratio EC50 [7]: 198
EC50 [3]: 4.45 µg/mL (≈ 15.5 µM)

Compound: O=c1c2ccccc2ncn1CCCC[C@H]1NCCC[C@@H]1O
EC50 [1]: > 1 µg/mL
EC50 [2]: > 1 µg/mL
EC50 [3]: > 100 µg/mL

Compound: O=c1c2ccccc2ncn1CC[C@H]1NCCC[C@@H]1O
EC50 [1]: > 1 µg/mL
EC50 [2]: > 1 µg/mL
EC50 [3]: > 100 µg/mL

Compound: CC[C@H](O)[C@@H](CC(=O)Cn1cnc2ccccc2c1=O)NC
EC50 [1]: > 1 µg/mL
EC50 [2]: > 1 µg/mL
Ratio EC50 [7]: <6.44
EC50 [3]: 6.44 µg/mL (≈ 21.2 µM)

Compound: O=C(C[C@H]1NCCC[C@@H]1O)Cn1cnc2ccsc2c1=O (relative stereo)
LD50 [4]: 88 mg/kg
ED50 [5]: 2.95 mg/kg
EC50 [1]: 0.00306 µg/mL (≈ 0.00996 µM)
EC50 [2]: 0.00319 µg/mL (≈ 0.0104 µM)
selectivity ratio [6]: 30
Ratio EC50 [7]: 184
EC50 [3]: 0.563 µg/mL (≈ 1.83 µM)

Compound: Cc1nc2ccccc2c(=O)n1CC(=O)C[C@H]1NCCC[C@@H]1O (relative stereo)
EC50 [1]: 0.116 µg/mL (≈ 0.368 µM)
EC50 [2]: 0.19 µg/mL (≈ 0.602 µM)
Ratio EC50 [7]: 134
EC50 [3]: 15.6 µg/mL (≈ 49.5 µM)

EC50 [1]: 0.154 µg/mL (≈ 0.509 µM)
Compound: O=C(C[C@H]1NCCC[C@@H]1O)Cn1nnc2ccccc2c1=O (relative stereo)
Ratio EC50 [7]: 106
EC50 [3]: 16.4 µg/mL (≈ 54.2 µM)

Compound: O=C(C[C@H]1NCCC[C@@H]1O)Cn1ccc(=O)c2ccccc21 (relative stereo)
EC50 [1]: > 1 µg/mL
EC50 [2]: > 1 µg/mL
EC50 [3]: > 100 µg/mL

Compound: O=C(C[C@H]1NCCC[C@@H]1O)Cn1cnc2ncnc-2c1O (relative stereo)
EC50 [1]: 0.506 µg/mL (≈ 1.74 µM)
EC50 [2]: 0.943 µg/mL (≈ 3.24 µM)
Ratio EC50 [7]: >198
EC50 [3]: > 100 µg/mL

Compound: O=C(C[C@H]1NCCC[C@@H]1O)Cn1cnc2ccc(F)cc2c1=O (relative stereo)
LD50 [4]: < 2.5 mg/kg
EC50 [1]: 0.00073 µg/mL (≈ 0.00229 µM)
EC50 [2]: 0.000916 µg/mL (≈ 0.00287 µM)
Ratio EC50 [7]: 108
EC50 [3]: 0.079 µg/mL (≈ 0.247 µM)

Compound: O=C(C[C@@H]1NCCC[C@H]1O)Cn1cnc2ccccc2c1=O (single isomer, unassigned) [FEBRIFUGINE]
LD50 [4]: 7.1 mg/kg
ED50 ([5]; Plasmodium berghei, NK65, po): 0.41 mg/kg
EC50 [1]: 0.00142 µg/mL (≈ 0.00471 µM)
EC50 [2]: 0.0014 µg/mL (≈ 0.00465 µM)
selectivity ratio [6]: 17
Ratio EC50 [7]: 118
EC50 [3]: 0.167 µg/mL (≈ 0.554 µM)

Compound: C[C@@H]1CC[C@H]2[C@@H](C)C(=O)O[C@@H]3O[C@@]4(C)CC[C@@H]1[C@]32OO4 [ARTEMISININ]
EC50 [1]: 0.0179 µg/mL (≈ 0.0634 µM)
EC50 [2]: 0.0117 µg/mL (≈ 0.0414 µM)
Ratio EC50 [7]: >5590
EC50 [3]: > 100 µg/mL

Compound: CCN(CC)CCCC(C)Nc1ccnc2cc(Cl)ccc12 (stereo not drawn) [CHLOROQUINE]
ED50 ([5]; Plasmodium berghei, NK65, po): 1.53 mg/kg
EC50 [1]: 0.0475 µg/mL (≈ 0.148 µM)
EC50 [2]: 0.375 µg/mL (≈ 1.17 µM)
Ratio EC50 [7]: 392
EC50 [3]: 18.6 µg/mL (≈ 58.1 µM)
